Compound activity deposited in PubChem by several laboratories.
APJ antag: antagonists of human APJ apelin receptor. P35414. CHO-K1 APJ beta-arrestin complementation, luminescence. inhibition, % at 20 µM. 330,000 compounds, 0.32% hits;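 active = inhibition above about 40% at 20 µM, limit read from the data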;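 also: cells challenged with 10 nM apelin-13 agonist together with compound; plate controls were apelin-13 plus DMSO wells for no effect and DMSO wells lacking apelin-13 for full effect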
CCR6 antag: blocks CCL20-driven beta-arrestin recruitment at human CCR6; CHO-K1 CCR6 PathHunter beta-arrestin, luminescence, CCL20-stimulated; inhibition, % at 20 µM; 340,000 compounds, 0.49% hits; AID 493098;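 active = compounds whose inhibition of the agonist-driven luminescence signal at 20 µM reaches about 50%, limit read from the data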;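 also: cells stimulated with CCL20 at 14 nM final; plate controls were DMSO with CCL20 for no effect and DMSO without agonist for full effect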
APJ agonist: agonists of human APJ apelin receptor; CHO-K1 APJ PathHunter beta-arrestin, luminescence; 0% DMSO wells, 100% apelin; activation, % at 20 µM; 330,000 compounds, 0.11% hits; AID 2520;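 active = activation more than six SD over the plate average, tested at 20 µM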;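 also: 0% = DMSO alone and 100% = apelin-13 at 10 nM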
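Assay system: CHO-K1 cells stably expressing ProLink-tagged human APJ and arrestin–beta-gal acceptor. Compound dosing: 20 µM single point, 1% DMSO. Times: 16-18 h seeding, 90 min dark compound exposure, 60 min detection. Detection: beta-gal luminescence. Evaluation: APJ–arrestin association signal. Controls: negative DMSO alone, positive Apelin-13 at 10 nM.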
EBI2 antag: antagonists of human EBI2 receptor | P32249 | EBI2 beta-arrestin recruitment, luminescence, 7a,25-OHC stimulated | inhibition, % at 5 µM | 360,000 compounds, 0.81% hits | AID 651636; in the data active = inhibition above about 38%;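 also: enzyme fragment complementation signal reports receptor beta-arrestin coupling in cells; 0% = agonist plus DMSO wells and 100% = wells without agonist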
Target sequence (P32249 whole entry, looked up, the tested form may be a part): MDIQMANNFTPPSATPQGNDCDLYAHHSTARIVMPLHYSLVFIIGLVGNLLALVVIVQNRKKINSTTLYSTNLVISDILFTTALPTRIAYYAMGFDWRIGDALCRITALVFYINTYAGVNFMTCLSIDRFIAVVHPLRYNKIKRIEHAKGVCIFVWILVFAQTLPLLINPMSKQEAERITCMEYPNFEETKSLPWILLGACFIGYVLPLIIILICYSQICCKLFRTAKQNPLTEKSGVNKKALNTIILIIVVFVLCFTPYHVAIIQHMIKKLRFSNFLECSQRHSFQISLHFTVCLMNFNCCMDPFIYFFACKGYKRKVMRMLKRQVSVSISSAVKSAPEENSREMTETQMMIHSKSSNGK
CXCR6 block: blocks human CXCR6 beta-arrestin recruitment. 360,000 compounds, 0.36% hits. O00574. inhibition, % at 20 µM. CHO-K1 PathHunter CXCR6 beta-arrestin, luminescence; in the data active = inhibition above about 34%, passing the limit was not always enough;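 also: antagonist mode with CXCL16 agonist at 10 nM final; 0% = 10 nM CXCL16 with DMSO and 100% = unstimulated wells without agonist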
Beta2AR agonist: agonists of human beta-2 adrenergic receptor inducing internalization; 340,000 compounds, 0.43% hits; response, % (concentration not given with the values); Am2.2-beta2AR cells, FAP receptor internalization, flow cytometry; P07550;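 active = response above a set limit, near 3 SD of response in nonfluorescent compounds, cut at about 42% in these data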
EBI2 conf: EBI2 (human) antagonism, single concentration confirmation; shares compounds with EBI2 antag; EBI2 beta-arrestin luminescence, 7a,25-OHC antagonism; inhibition, % at 5 µM; 2,400 compounds, 29% hits; AID 651997;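 active = inhibition of at least 50%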
EBI2 ag: counter-screen for EBI2 antagonists: EBI2 agonist activity; EBI2-expressing cells, agonist mode, luminescence, 60 min; 0% vehicle, 100% 7α,25-dihydroxycholesterol control; 2,400 tested, under 10 active; shares compounds with EBI2 antag; activation, % at 5 µM; AID 652000;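 active = activation of at least 50%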
bGal counter: inhibits E. coli beta-galactosidase, counter-screen for EBI2 antagonists; 2,400 compounds, 1% hits; inhibition, % at 5 µM; purified beta-galactosidase, luminescent Galacton Star, 15 min; shares compounds with EBI2 antag;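 active = replicate-average signal at least 3 plate SD below neutral wells, shown as high inhibition, flagging enzyme-inhibiting false positives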;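 also: 0% = DMSO wells with enzyme and 100% = wells lacking enzyme; higher means stronger loss of beta-gal luminescence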
* marks the source's active call; other numbers are inactive results. This is a sample that favours compounds with a hit; in the whole collection about 1.8% have one here.

For COc1ccc(C(=O)N2CCC(C(=O)c3c(C)cc(C)cc3C)CC2)cc1 the results were APJ antag 1, CCR6 antag 14, APJ agonist 1, EBI2 antag 72*, CXCR6 block -2, Beta2AR agonist 1, EBI2 conf 42, EBI2 ag -1 and bGal counter -8.
Screening COc1ccc(NC(=O)C(CC(=O)O)Cc2ccc(Cl)cc2)cc1 (configuration not stated) returned APJ antag 8, CCR6 antag 4, APJ agonist -3, EBI2 antag -2, CXCR6 block -14 and Beta2AR agonist 0.
Cc1csc(SCC(=O)Nc2cc(S(=O)(=O)N(C)C)ccc2C)n1 was read as APJ antag 4, CCR6 antag 12, APJ agonist -6, EBI2 antag -3, CXCR6 block -1 and Beta2AR agonist 4.
CC(=O)N1C(=O)C2(NCC(C)N2)c2ccccc21 (configuration not stated) was read as EBI2 antag -25 and CXCR6 block 0.
`CCN1C[C@@H]2[C@@H]3C(=O)N(C)C(=O)[C@@H]3[C@](Cc3ccccc3)(C1=O)N2C(=O)c1ccc(F)cc1` gave CCR6 antag 2, EBI2 antag -8, CXCR6 block 0 and Beta2AR agonist -7.
For COc1ccc2c(c1)oc1c(SCc3nc4ccccc4[nH]3)nc(C)nc12 the results were APJ antag -6, CCR6 antag 8, APJ agonist -1, EBI2 antag 78*, CXCR6 block 9, Beta2AR agonist 22, EBI2 conf 51*, EBI2 ag 0 and bGal counter -5.
CCN(CC)C(=O)C1=C(C)N(CCCOC)C(=O)C(CC(=O)NCCCCc2ccccc2)C1 (configuration not stated) was read as EBI2 antag -3 and CXCR6 block 2.
COc1ccc(CCN2C(=O)COc3ccccc3C2C(=O)Nc2ccc3c(c2)OCCO3)cc1OC (configuration not stated) was read as EBI2 antag -10 and CXCR6 block -7.
`O=C(COc1ccccc1Cl)N1CCN(c2ccc([N+](=O)[O-])c(N3CCCCC3)c2)CC1` gave APJ antag 16, CCR6 antag 15, APJ agonist -3, EBI2 antag 23, CXCR6 block 8 and Beta2AR agonist -9.
`COc1ccc(CNC(=O)C2CCN(C(=O)c3ccc(-c4ccccc4)cc3)CC2)cc1` gave APJ antag -6, CCR6 antag 5, APJ agonist -3, EBI2 antag 68*, CXCR6 block 7, Beta2AR agonist 8, EBI2 conf 44, EBI2 ag -1 and bGal counter -12.
O=C(NC(=S)Nc1cccnc1)c1ccccc1 was read as APJ antag 24, CCR6 antag 34, APJ agonist -5, EBI2 antag 1, CXCR6 block 8 and Beta2AR agonist -4.
`COCCCN(Cc1ccco1)C(=O)Cn1ncc2c(=O)oc3ccc(C)cc3c21` gave APJ antag -11, CCR6 antag 11, APJ agonist -1, EBI2 antag 55*, CXCR6 block -7, Beta2AR agonist 6, EBI2 conf 40, EBI2 ag -1 and bGal counter -12.
For COc1ccc(OCC(=O)N2CCN(C(=O)c3cccc4ccccc34)CC2)cc1 the results were APJ antag -2, CCR6 antag 4, APJ agonist 0, EBI2 antag 70*, CXCR6 block -6, Beta2AR agonist 5, EBI2 conf 38, EBI2 ag -1 and bGal counter -13.
COc1ccc(CCNC(=O)C23CN(Cc4ccccc4)CC2C(c2cccc([N+](=O)[O-])c2)=NO3)cc1 (configuration not stated) was read as APJ antag -2, CCR6 antag 3, APJ agonist 2, EBI2 antag 52*, CXCR6 block 2, Beta2AR agonist 5, EBI2 conf 45, EBI2 ag 1 and bGal counter -2.
For O=C(/C=C1\C(=O)Nc2ccccc21)/C=C1\C(=O)Nc2ccccc21 the results were CCR6 antag 38, EBI2 antag 41*, CXCR6 block 20, Beta2AR agonist 22, EBI2 conf 37, EBI2 ag -1 and bGal counter -19.
CCN(CC)S(=O)(=O)c1ccc(C(C)NC(=O)C2CCCN2C(=O)c2cccs2)cc1 (configuration not stated) was read as APJ antag -1, CCR6 antag 6, APJ agonist 2, EBI2 antag -5, CXCR6 block -6 and Beta2AR agonist -3.
`Cc1cc(C(=O)COC(=O)C2CCN(C(=O)c3ccc(Cl)cc3)CC2)c(C)n1CC1CCCO1` (configuration not stated) gave APJ antag -13, CCR6 antag 7, APJ agonist -1, EBI2 antag 73*, CXCR6 block 0, Beta2AR agonist -4, EBI2 conf 51*, EBI2 ag 1 and bGal counter 0.
`CC1CC(=O)C2=C(C1)Nc1ccccc1N=C2` (configuration not stated) gave APJ antag 21, CCR6 antag 4, APJ agonist -2, EBI2 antag -2, CXCR6 block -9 and Beta2AR agonist -10.
Screening COc1ccc(OCC(=O)N2CCC(Cc3ccccc3)CC2)cc1 returned APJ antag 11, CCR6 antag 10, APJ agonist -2, EBI2 antag 92*, CXCR6 block 5, Beta2AR agonist 5, EBI2 conf 77*, EBI2 ag 2 and bGal counter 1.
Screening Cc1ccc(S(=O)(=O)N2CCCN(C(=O)c3cc4ccccc4[nH]3)CC2)cc1 returned APJ antag -6, CCR6 antag 13, APJ agonist -3, EBI2 antag 54*, CXCR6 block -2, Beta2AR agonist 5, EBI2 conf 34, EBI2 ag 1 and bGal counter 10.
O=C(Cc1ccccc1)NC(=S)Nc1ccc2oc(-c3ccccc3F)nc2c1 was read as APJ antag 9, CCR6 antag 36, APJ agonist -2, EBI2 antag 39*, CXCR6 block 12, Beta2AR agonist -6, EBI2 conf 22, EBI2 ag 0 and bGal counter 6.
`Cc1ccc(S(=O)(=O)N2CCC(C(=O)NNC(=O)c3ccncc3)CC2)cc1` gave APJ antag 2, CCR6 antag 4, APJ agonist -2, EBI2 antag -5, CXCR6 block -4 and Beta2AR agonist 7.
CC(=O)c1cccc(CN2CCCCC2C(=O)Nc2ccc(Oc3ccccc3)nc2)c1 (configuration not stated) was read as APJ antag 3, CCR6 antag 15, APJ agonist 8, EBI2 antag 71*, CXCR6 block -15, Beta2AR agonist 5, EBI2 conf 49, EBI2 ag 1 and bGal counter 8.
